# Laboratory results reported in ChEMBL document CHEMBL1143844, “Biochemical studies on the mechanism of human immunodeficiency virus type 1 reverse transcriptase resistance to 1-(beta-D-dioxolane)thymine triphosphate” (Antimicrob Agents Chemother, 2007).
# Experiments:
# [1] = Inhibition of HIV1 LAI reverse transcriptase 65R mutant by heteropolymeric DNA polymerase assay; parameters: species or system Human immunodeficiency virus 1
# In short: (§1)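 Purified p66/p51 HIV-1 RT, or p66 homodimer for 65R, at 30–100 pM (about 1.5–4.5 mU/well). Plate-bound 18-mer DNA primer on a 50-base 5′-A12-(GTCA)5-3′ DNA template. dATP, dGTP, dCTP and BrdUTP at 1.0 μM each, no ATP. Buffer: HEPES 50 mM pH 7.3, 10 mM MgCl2. Incubation 180 min at 33°C, NaOH dehybridization, anti-BrdU-AP tracer, A405. IC50 from seven inhibitor concentrations, at least two experiments in duplicate.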
# [2] = Inhibition of HIV1 reverse transcriptase 41L/67N/70R/210W/215Y mutant in presence of 5 mM ATP by heteropolymeric DNA polymerase assay; parameters: species or system Human immunodeficiency virus 1
# In short: (§2)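 Heteropolymeric DNA polymerase assay with ATP added at 5 mM. Purified HIV-1 RT at 30–100 pM acts on a plate-bound DNA primer with a 5′-A12-(GTCA)5-3′ template. dATP, dGTP, dCTP and BrdUTP at 1.0 μM each. Incubation 180 min at 33°C. IC50 from seven inhibitor concentrations, at least two experiments in duplicate.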
# [3] = Inhibition of HIV1 reverse transcriptase wild type HXB2(a) by heteropolymeric DNA polymerase assay; parameters: species or system Human immunodeficiency virus 1
# In short: (§3)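 Heteropolymeric assay without ATP: plate-bound 18-mer DNA primer (~110 nM) with 50-mer 5′-A12-(GTCA)5 template (190 nM). dATP, dGTP, dCTP and BrdUTP at 1.0 μM each, in HEPES 50 mM pH 7.3, MgCl2 10 mM. RT 30–100 pM, 33°C for 180 min, then NaOH dehybridization and anti-BrdU-AP tracer read at 405 nm. IC50 from seven triphosphate concentrations; two to four runs in duplicate.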
# [4] = Inhibition of HIV1 reverse transcriptase 41L/67N/70R/210W/215Y mutant by heteropolymeric DNA polymerase assay; parameters: species or system Human immunodeficiency virus 1; in short: as §1
# [5] = Inhibition of HIV1 reverse transcriptase wild type HXB2(a) in presence of 20 uM dNTP by heteropolymeric DNA polymerase assay; parameters: species or system Human immunodeficiency virus 1
# In short: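 Heteropolymeric DNA assay containing 5 mM ATP on the 5′-A12-(GTCA)5 template, with each dNTP (BrdUTP in place of TTP) at 1 μM or, in the modified version, 20 μM. Mean IC50 from at least two runs in duplicate.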
# [6] = Inhibition of HIV1 reverse transcriptase 41L/67N/70R/210W/215Y mutant in presence of 1 uM dNTP by heteropolymeric DNA polymerase assay; parameters: species or system Human immunodeficiency virus 1
# In short: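 DNA polymerase assay with 5 mM ATP and purified HIV-1 RT (HXB2 background) on a plate-bound primer with a 5′-A12-(GTCA)5-3′ template. Each dNTP (dATP, dGTP, dCTP, BrdUTP) is set at either 1 μM or 20 μM. IC50 from at least two experiments in duplicate. Fold change is relative to wild-type RT at the same dNTP level.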
# [7] = Inhibition of HIV1 reverse transcriptase wild type HXB2(a) in presence of 5'-A12-(GACT)5-3' by heteropolymeric DNA polymerase assay; parameters: species or system Human immunodeficiency virus 1
# In short: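 Heteropolymeric DNA assay with 5 mM ATP and dNTPs (BrdUTP replacing TTP) at 1.0 μM, using an alternative template repeat, 5′-A12-(GACT)5-3′. Run at 33°C for 180 min, followed by NaOH dehybridization and anti-BrdU-AP detection at 405 nm. IC50 reported in μM as the mean of at least two runs in duplicate.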
# [8] = Inhibition of HIV1 reverse transcriptase 41L/67N/70R/210W/215Y mutant in presence of 5'-A12-(GTCA)5-3' by heteropolymeric DNA polymerase assay; parameters: species or system Human immunodeficiency virus 1
# In short: (§4)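 DNA polymerase assay with 5 mM ATP and 1 μM each dATP, dGTP, dCTP and BrdUTP. The 50-base DNA template carries a 5′-A12 tail with a (GTCA)5 or (GACT)5 repeat. IC50 from at least two experiments in duplicate. Fold change is relative to wild-type RT on the same template.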
# [9] = Inhibition of HIV1 reverse transcriptase 41L/67N/70R/210W/215Y mutant in presence of 5'-A12-(GACT)5-3' by heteropolymeric DNA polymerase assay; parameters: species or system Human immunodeficiency virus 1
# In short: as §4, with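 “repeat. Incubation 180 min at 33°C, NaOH dehybridization, anti-BrdU-AP detection at 405 nm.” for “repeat.”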
# [10] = Inhibition of HIV1 reverse transcriptase 41L/69S-SG/184V/210W/215Y mutant in presence of 5 mM ATP by heteropolymeric DNA polymerase assay; parameters: species or system Human immunodeficiency virus 1
# In short: as §2, with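 “33°C. BrdUMP incorporation read via anti-BrdU-AP at 405 nm after NaOH dehybridization.” for “33°C.”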
# [11] = Inhibition of HIV1 reverse transcriptase 41L/67N/70R/215Y/219Q mutant in presence of 3.2 mM ATP by prA/odT assay; parameters: species or system Human immunodeficiency virus 1
# In short: (§5)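 Buffer: 50 mM HEPES pH 7.3, 10 mM MgCl2, 0.5% Triton X-100, 0.1 mg/ml BSA. Incubation 180 min at 33°C. Product detected with AP-conjugated anti-BrdU at 405 nm. […] Ki from four inhibitor levels. At least two experiments in duplicate.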
# [12] = Inhibition of HIV1 reverse transcriptase 41L/69S-SG/184V/210W/215Y mutant by heteropolymeric DNA polymerase assay; parameters: species or system Human immunodeficiency virus 1; in short: as §1
# [13] = Inhibition of HIV1 reverse transcriptase wild type HXB2(b) by heteropolymeric DNA polymerase assay; parameters: species or system Human immunodeficiency virus 1; in short: as §3
# [14] = Inhibition of HIV1 reverse transcriptase wild type HXB2(a) in presence of 3.2 mM ATP by prA/odT assay; parameters: species or system Human immunodeficiency virus 1
# [15] = Inhibition of HIV1 reverse transcriptase 41L/67N/70R/210W/215Y mutant in presence of 3.2 mM ATP by prA/odT assay; parameters: species or system Human immunodeficiency virus 1; in short: as §5
# [16] = Inhibition of HIV1 reverse transcriptase wild type HXB2(b) in presence of 3.2 mM ATP by prA/odT assay; parameters: species or system Human immunodeficiency virus 1
# [17] = Inhibition of HIV1 HXB2 reverse transcriptase 41L/67N/70R/215Y/219Q mutant by heteropolymeric DNA polymerase assay
SMILES,IC50 [1],IC50 [2],IC50 [3],IC50 [4],IC50 [5],IC50 [6],IC50 [7],IC50 [8],IC50 [9],IC50 [10],Ki [11],IC50 [12],IC50 [13],Ki [14],Ki [15],Ki [16],IC50 [17]
C[C@H](Cn1cnc2c(N)ncnc21)OCP(=O)(O)OP(=O)(O)OP(=O)(O)O,12000 nM,13000 nM,1600 nM,1400 nM,19000 nM,13000 nM,2800 nM,13000 nM,8600 nM,,,,,,,,
Cc1cn([C@H]2CO[C@@H](COP(=O)(O)OP(=O)(O)OP(=O)(O)O)O2)c(=O)[nH]c1=O,460 nM,500 nM,,,2000 nM,500 nM,310 nM,500 nM,400 nM,1400 nM,11 nM,220 nM,120 nM,2.8 nM,13 nM,1.8 nM,130 nM
Cc1cn([C@H]2C[C@H](N=[N+]=[N-])[C@@H](COP(=O)(O)OP(=O)(O)OP(=O)(O)O)O2)c(=O)[nH]c1=O [ZIDOVUDINE TRIPHOSPHATE],,,180 nM,140 nM,,,,,,1200 nM,95 nM,210 nM,200 nM,5.4 nM,130 nM,4 nM,190 nM
